Key:
[1] = tested on: HepG2; assay: Hepatoprotective activity against APAP-induced toxicity in human HepG2 cells assessed as cell survival rate at 10 uM after 48 hrs by MTT assay relative to control; type: functional; settings: HepG2, 48 h, read-out: Survival
Method in brief: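 HepG2 cells were co-treated with compound (10 μM final) and acetaminophen (10 mM final per methods; results text cites 8 mM) for 48 h. Bicyclol served as positive control and DMSO as negative control. MTT (0.5 mg/mL) was added for 4 h at 37 °C, formazan dissolved in DMSO, and A570 read. Survival = mean OD treated / mean OD solvent control.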

[2] = tested on: HepG2; assay: Cytotoxicity against human HepG2 cells measured after 72 hrs by MTT assay; settings: HepG2, 72 h
[3] = tested on: HCT-116; assay: Cytotoxicity against human HCT116 cells measured after 72 hrs by MTT assay; settings: HCT-116, 72 h
[4] = tested on: MCF7; assay: Cytotoxicity against human MCF7 cells measured after 72 hrs by MTT assay; settings: MCF7, 72 h
[5] = tested on: BGC-823; assay: Cytotoxicity against human BGC823 cells measured after 72 hrs by MTT assay; settings: BGC-823, 72 h
[6] = tested on: A549; assay: Cytotoxicity against human A549 cells measured after 72 hrs by MTT assay; settings: A549, 72 h

CC(C)[C@H]1CC[C@@H](CO)c2c(O)cc(C(=O)O)cc21
viability at 10 µM [1]: 33.2 to 41.6%

CC(C)[C@H]1CC[C@H](CO)c2c(O)cc(C(=O)O)cc21
viability at 10 µM [1]: 33.2 to 41.6%

C=C(CC[C@@H](C)[C@H]1CC[C@H]2C3=CC(=O)[C@H]4[C@H](O)[C@@H](O)CC[C@]4(C)[C@H]3CC[C@]12C)C(C)COC (stereo partly drawn)
IC50 [2]: > 10000 nM
IC50 [3]: > 10000 nM
IC50 [4]: 2600 nM
IC50 [5]: > 10000 nM
IC50 [6]: > 10000 nM
viability at 10 µM [1]: 33.2 to 41.6%

CC(=O)OC/C(=C\[C@@H]1[C@@H](C(C)C)CC[C@@]2(O)COC(=O)[C@@H]12)C(=O)O
viability at 10 µM [1]: 33.2 to 41.6%

CC(C)[C@H]1CC[C@H](C(=O)O)[C@H]2CCC(C(=O)O)=C[C@@H]21
viability at 10 µM [1]: 33.2 to 41.6%

C=C1CC[C@H](C(C)C)[C@@H](/C=C(\CC(=O)O)C(=O)O)[C@@H]1O
viability at 10 µM [1]: 33.2 to 41.6%

C=C(C)[C@@]12O[C@@H]1[C@@]1(C)C(=CC2=O)CC[C@@H](O)[C@@H]1C
viability at 10 µM [1]: 33.2 to 41.6%

COC(=O)c1cc(OC)c2c(c1-c1c(CO)cc(OC)c3c1OCO3)OCO2 [BICYCLOL]
viability at 10 µM [1]: 31.9%

CC(=O)O[C@H]1C(=O)[C@@]2(C)[C@H]([C@H](OC(=O)c3ccccc3)[C@]3(O)C[C@H](OC(=O)[C@H](O)[C@@H](NC(=O)c4ccccc4)c4ccccc4)C(C)=C1C3(C)C)[C@]1(OC(C)=O)CO[C@@H]1C[C@@H]2O [PACLITAXEL]
IC50 [2]: 1.9 nM
IC50 [3]: 1.8 nM
IC50 [4]: 0.2 nM
IC50 [5]: 0.4 nM
IC50 [6]: 13.7 nM
